Assay results as given in ChEMBL document CHEMBL1125078, “Synthesis and evaluation of novel electrophilic nitrofuran carboxamides and carboxylates as radiosensitizers and bioreductively activated cytotoxins” (1990).

Tests used:
[1] = Differential toxicity expressed as the ratio of C50 (air) to C50 (nitrogen); format: functional
In short: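 Differential toxicity = C50(air)/C50(N2), with each C50 from the MTT assay on V79-379A cells under air or nitrogen; mean of at least three experiments.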

[2] = tested on: V79-379A (Chinese hamster lung fibroblasts); assay: Cytotoxicity in air (MMT assay).
[3] = Molar concentration required to give a sensitizer enhancement ratio of 1.6 in hypoxic […] (V79) cells.; format: functional, Cricetulus griseus
In short: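 Hypoxic Chinese hamster V79-379A cells irradiated in vitro with compound present; C1.6 = molar concentration of compound giving a sensitizer enhancement ratio of 1.6.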

[4] = tested on: V79-379A (Chinese hamster lung fibroblasts); assay: Cytotoxicity in nitrogen (MMT assay).
[5] = Compound was tested for persistent physical or behavioral effects in C3H/He mice; format: functional, Mus musculus
In short: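 Toxicity screen in C3H/He mice: single injection as PBS (pH 7.3) solution or suspension, 0.5 or 1.0 mL per 25 g body weight, doses raised until solubility or toxicity limited; animals watched for acute, severe or persistent physical or behavioural changes (e.g. piloerection, respiration rate, locomotor activity for about 1 h).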

Q: Which results are given for `C[C@@H]1[C@H](C)N1CC(O)CNC(=O)C1OC1c1ccc([N+](=O)[O-])o1` (some centres not stated)?
A: d tox [1]: 1; C50 [2]: 0.012 mM; C1.6 [3]: 0.025 mM; C50 [4]: 0.012 mM

Q: Which d tox [1] does the source give for `C=CCOC(=O)c1ccc([N+](=O)[O-])o1` here?
A: Its d tox is 4.

Q: And the C50 [2]?
A: The C50 was 0.1 mM.

Q: What about the C1.6 [3] of the same molecule?
A: The C1.6 was 0.05 mM.

Q: And the C50 [4]?
A: Its C50 is 0.025 mM.

Q: For `C=CCNC(=O)/C=C/c1ccc([N+](=O)[O-])o1`, which d tox [1] is on record?
A: The d tox was 2.4.

Q: What about the C50 [2] of the same molecule?
A: The C50 was 0.06 mM.

Q: What about the C1.6 [3] of the same molecule?
A: The C1.6 was 0.03 mM.

Q: And the C50 [4]?
A: Its C50 is 0.025 mM.

Q: With `C=CCNC(=O)c1cc([N+](=O)[O-])oc1C` as the molecule, how does the d tox [1] read?
A: Its d tox is 0.4.

Q: And the C50 [2]?
A: Its C50 is 0.35 mM.

Q: And the C1.6 [3]?
A: Its C1.6 is 0.075 mM.

Q: And the C50 [4]?
A: The C50 was 0.8 mM.

Q: With `O=C(/C=C/c1ccc([N+](=O)[O-])o1)NCC1CO1` (configuration not stated) as the molecule, how does the d tox [1] read?
A: The d tox was 3.

Q: And the C50 [2]?
A: Its C50 is 0.03 mM.

Q: What about the C1.6 [3] of the same molecule?
A: The C1.6 was 0.008 mM.

Q: And the C50 [4]?
A: The C50 was 0.01 mM.

Q: And the Max dose [5]?
A: The Max dose was 25 mM/kg.

Q: With `C=CCNC(=O)c1cc([N+](=O)[O-])c(C)o1` as the molecule, how does the d tox [1] read?
A: Its d tox is 0.5.

Q: And the C50 [2]?
A: Its C50 is 0.015 mM.

Q: What about the C50 [4] of the same molecule?
A: The C50 was 0.03 mM.

Q: Which d tox [1] does the source give for `CC1(C)CN1CC(O)CNC(=O)/C=C/c1ccc([N+](=O)[O-])o1` (configuration not stated) here?
A: The d tox was 4.5.

Q: What about the C50 [2] of the same molecule?
A: The C50 was 0.045 mM.

Q: And the C1.6 [3]?
A: Its C1.6 is 0.008 mM.

Q: And the C50 [4]?
A: Its C50 is 0.01 mM.

Q: For `Br.NC(=O)N/N=C/c1ccc([N+](=O)[O-])o1`, which d tox [1] is on record?
A: The d tox was 8.5.

Q: What about the C50 [2] of the same molecule?
A: Its C50 is 1.7 mM.

Q: What about the C1.6 [3] of the same molecule?
A: The C1.6 was 0.05 mM.

Q: And the C50 [4]?
A: The C50 was 0.2 mM.

Q: For `C=CCNC(=O)c1ccc([N+](=O)[O-])o1`, which d tox [1] is on record?
A: The d tox was 1.8.

Q: And the C50 [2]?
A: The C50 was 0.08 mM.

Q: What about the C1.6 [3] of the same molecule?
A: The C1.6 was 0.05 mM.

Q: What about the C50 [4] of the same molecule?
A: Its C50 is 0.045 mM.

Q: With `Cc1oc([N+](=O)[O-])cc1C(=O)NCC1CO1` (configuration not stated) as the molecule, how does the d tox [1] read?
A: The d tox was 1.

Q: What about the C50 [2] of the same molecule?
A: The C50 was 0.1 mM.

Q: And the C1.6 [3]?
A: Its C1.6 is 0.04 mM.

Q: What about the C50 [4] of the same molecule?
A: The C50 was 0.1 mM.

Q: With `CC1(C)CN1CC(O)CNC(=O)c1ccc([N+](=O)[O-])o1` (configuration not stated) as the molecule, how does the d tox [1] read?
A: Its d tox is 2.

Q: What about the C50 [2] of the same molecule?
A: Its C50 is 0.15 mM.

Q: What about the C1.6 [3] of the same molecule?
A: The C1.6 was 0.04 mM.

Q: What about the C50 [4] of the same molecule?
A: Its C50 is 0.075 mM.

Q: For `Br.O=[N+]([O-])c1nccn1CC(O)CNCCBr` (configuration not stated), which d tox [1] is on record?
A: The d tox was 25.6.

Q: And the C50 [2]?
A: The C50 was 2.3 mM.

Q: And the C1.6 [3]?
A: Its C1.6 is 0.1 mM.

Q: And the C50 [4]?
A: Its C50 is 0.09 mM.

Q: Which d tox [1] does the source give for `COCC(O)Cn1ccnc1[N+](=O)[O-]` (configuration not stated) [MISONIDAZOLE] here?
A: The d tox was 11.3.

Q: What about the C50 [2] of the same molecule?
A: The C50 was 45 mM.

Q: What about the C1.6 [3] of the same molecule?
A: The C1.6 was 0.3 mM.

Q: And the C50 [4]?
A: The C50 was 4 mM.

Q: What does the source list for `C[C@@H]1[C@H](C)N1CC(O)CNC(=O)c1ccc([N+](=O)[O-])o1` (some centres not stated)?
A: d tox [1]: 3; C50 [2]: 0.06 mM; C1.6 [3]: 0.05 mM; C50 [4]: 0.02 mM

Q: With `CC(C)(CO)NC(=O)c1ccc([N+](=O)[O-])o1` as the molecule, how does the d tox [1] read?
A: The d tox was 2.1.

Q: What about the C50 [2] of the same molecule?
A: Its C50 is 0.25 mM.

Q: What about the C1.6 [3] of the same molecule?
A: Its C1.6 is 0.05 mM.

Q: And the C50 [4]?
A: The C50 was 0.12 mM.

Q: What about the Max dose [5] of the same molecule?
A: The Max dose was 100 mM/kg.

Q: What does the source list for `CC1(C)CN1C(=O)c1ccc([N+](=O)[O-])o1`?
A: d tox [1]: 1; C50 [2]: 0.18 mM; C1.6 [3]: 0.1 mM; C50 [4]: 0.18 mM

Q: Which d tox [1] does the source give for `Br.C[C@H](Br)[C@H](C)NCC(O)CNC(=O)c1ccc([N+](=O)[O-])o1` (some centres not stated) here?
A: Its d tox is 5.6.

Q: And the C50 [2]?
A: The C50 was 0.14 mM.

Q: And the C1.6 [3]?
A: The C1.6 was 0.03 mM.

Q: What about the C50 [4] of the same molecule?
A: The C50 was 0.025 mM.

Q: With `O=[N+]([O-])c1nccn1CC(O)CN1CC1` (configuration not stated) as the molecule, how does the d tox [1] read?
A: The d tox was 66.6.

Q: And the C50 [2]?
A: The C50 was 0.3 mM.

Q: And the C1.6 [3]?
A: Its C1.6 is 0.1 mM.

Q: And the C50 [4]?
A: Its C50 is 0.0045 mM.

Q: For `C[C@@H]1[C@H](C)N1CC(O)CNC(=O)/C=C/c1ccc([N+](=O)[O-])o1` (some centres not stated), which d tox [1] is on record?
A: The d tox was 1.8.

Q: What about the C50 [2] of the same molecule?
A: Its C50 is 0.07 mM.

Q: What about the C1.6 [3] of the same molecule?
A: The C1.6 was 0.035 mM.

Q: And the C50 [4]?
A: Its C50 is 0.04 mM.

Q: Which d tox [1] does the source give for `O=C(NCC1CO1)c1ccc([N+](=O)[O-])o1` (configuration not stated) here?
A: Its d tox is 1.

Q: What about the C50 [2] of the same molecule?
A: Its C50 is 0.05 mM.

Q: And the C1.6 [3]?
A: Its C1.6 is 0.02 mM.

Q: And the C50 [4]?
A: Its C50 is 0.05 mM.

Q: And the Max dose [5]?
A: Its Max dose is 50 mM/kg.
